Measured values from ChEMBL document CHEMBL2040727, “Substituted thiazoles VI. Synthesis and antitumor activity of new 2-acetamido- and 2 or 3-propanamido-thiazole analogs” (2012).

Assays:
Format in all cases: functional
[1] = system: EKVX; assay: Growth inhibition of human EKVX cells at 10 uM after 48 hrs by coulter counter analysis; conditions: read-out: GI
In short: (§1)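 Single-dose NCI 60-line panel screen of test compounds. Cells grown in RPMI 1640 with 10% FBS. Compounds dissolved in DMSO, then diluted in phosphate buffer saline (final DMSO below 1%). Wells run in duplicate at 6 × 10⁴ cells/ml. Controls held PBS and DMSO at matching dilutions. Incubation 48 h at 37 °C under humidified 5% CO2. Cells diluted tenfold in saline and counted by Coulter counter. Percent growth inhibition taken from mean-graph of treated-cell growth.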

[2] = Growth inhibition of human NCI-ADR-RES cells at 10 uM after 48 hrs by coulter counter analysis; conditions: read-out: GI; in short: as §1
[3] = system: TK-10; assay: Growth inhibition of human TK10 cells at 10 uM after 48 hrs by coulter counter analysis; conditions: TK-10, 48 h, read-out: GI
In short: (§2)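 Single-dose screen in the NCI 60 cell line panel. Cells grown in RPMI 1640 with 10% FBS. Compounds dissolved in DMSO and diluted in phosphate buffered saline, final DMSO under 1%. Duplicate wells seeded from culture at 6 × 10⁴ cells/ml. Incubated 48 h at 37 °C, humidified, 5% CO2. Cells diluted tenfold in saline and Coulter-counted. Percent growth inhibition computed against PBS/DMSO controls.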

[4] = system: SNB-19; assay: Growth inhibition of human SNB19 cells at 10 uM after 48 hrs by coulter counter analysis; conditions: SNB-19, 48 h, read-out: GI; in short: as §1
[5] = system: SNB-75; assay: Growth inhibition of human SNB75 cells at 10 uM after 48 hrs by coulter counter analysis; conditions: SNB-75, 48 h, read-out: GI; in short: as §2
[6] = system: NCI-H522; assay: Growth inhibition of human NCI-H522 cells at 10 uM after 48 hrs by coulter counter analysis; conditions: NCI-H522, 48 h, read-out: GI; in short: as §1
[7] = system: KM12; assay: Growth inhibition of human KM12 cells at 10 uM after 48 hrs by coulter counter analysis; conditions: KM12, 48 h, read-out: GI; in short: as §1
[8] = system: SK-MEL-2; assay: Growth inhibition of human SK-MEL-2 cells at 10 uM after 48 hrs by coulter counter analysis; conditions: SK-MEL-2, 48 h, read-out: GI; in short: as §1
[9] = system: SR; assay: Growth inhibition of human SR cells at 10 uM after 48 hrs by coulter counter analysis; conditions: read-out: GI; in short: as §2
[10] = system: M14; assay: Growth inhibition of human M14 cells at 10 uM after 48 hrs by coulter counter analysis; conditions: M14, 48 h, read-out: GI; in short: as §1
[11] = system: HL-60(TB); assay: Growth inhibition of human HL-60(TB) cells at 10 uM after 48 hrs by coulter counter analysis; conditions: HL-60, 48 h, read-out: GI
In short: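 Cells grown in RPMI 1640 with 10% FBS. Compound was dissolved in DMSO and diluted in PBS (under 1% DMSO final), then added in duplicate wells to culture at 6 × 10⁴ cells/ml. PBS/DMSO vehicle controls were included. Incubated at 37 °C, humidified 5% CO₂, for 48 h. Cells were diluted 10-fold in saline and Coulter-counted. Single-dose NCI-60 screen, read as percent growth inhibition.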

[12] = system: HCT-116; assay: Growth inhibition of human HCT116 cells at 10 uM after 48 hrs by coulter counter analysis; conditions: HCT-116, 48 h, read-out: GI; in short: as §1
[13] = system: NCI-H460; assay: Growth inhibition of human NCI-H460 cells at 10 uM after 48 hrs by coulter counter analysis; conditions: NCI-H460, 48 h, read-out: GI; in short: as §1
[14] = system: MOLT-4; assay: Growth inhibition of human MOLT4 cells at 10 uM after 48 hrs by coulter counter analysis; conditions: MOLT-4, 48 h, read-out: GI; in short: as §1
[15] = system: OVCAR-3; assay: Growth inhibition of human OVCAR3 cells at 10 uM after 48 hrs by coulter counter analysis; conditions: OVCAR-3, 48 h, read-out: GI; in short: as §1
[16] = system: MCF7; assay: Growth inhibition of human MCF7 cells at 10 uM after 48 hrs by coulter counter analysis; conditions: MCF7, 48 h, read-out: GI; in short: as §1
[17] = system: UACC-257; assay: Growth inhibition of human UACC257 cells at 10 uM after 48 hrs by coulter counter analysis; conditions: UACC-257, 48 h, read-out: GI; in short: as §2
[18] = system: A549; assay: Growth inhibition of human A549/ATCC cells at 10 uM after 48 hrs by coulter counter analysis; conditions: A549, 48 h, read-out: GI; in short: as §1
[19] = system: ACHN; assay: Growth inhibition of human ACHN cells at 10 uM after 48 hrs by coulter counter analysis; conditions: read-out: GI; in short: as §1
[20] = system: DU-145; assay: Growth inhibition of human DU145 cells at 10 uM after 48 hrs by coulter counter analysis; conditions: DU-145, 48 h, read-out: GI; in short: as §1
[21] = system: SF-295; assay: Growth inhibition of human SF295 cells at 10 uM after 48 hrs by coulter counter analysis; conditions: SF-295, 48 h, read-out: GI; in short: as §1
[22] = system: SK-OV-3; assay: Growth inhibition of human SKOV3 cells at 10 uM after 48 hrs by coulter counter analysis; conditions: SK-OV-3, 48 h, read-out: GI; in short: as §1
[23] = system: COLO 205; assay: Growth inhibition of human COLO205 cells at 10 uM after 48 hrs by coulter counter analysis; conditions: COLO 205, 48 h, read-out: GI; in short: as §1
[24] = system: U-251; assay: Growth inhibition of human U251 cells at 10 uM after 48 hrs by coulter counter analysis; conditions: U-251, 48 h, read-out: GI; in short: as §2
[25] = system: HOP-92; assay: Growth inhibition of human HOP92 cells at 10 uM after 48 hrs by coulter counter analysis; conditions: HOP-92, 48 h, read-out: GI; in short: as §1

Structure (SMILES)	inhibition of growth at 10 µM [1]	inhibition of growth at 10 µM [2]	inhibition of growth at 10 µM [3]	inhibition of growth at 10 µM [4]	inhibition of growth at 10 µM [5]	inhibition of growth at 10 µM [6]	inhibition of growth at 10 µM [7]	inhibition of growth at 10 µM [8]	inhibition of growth at 10 µM [9]	inhibition of growth at 10 µM [10]	inhibition of growth at 10 µM [11]	inhibition of growth at 10 µM [12]	inhibition of growth at 10 µM [13]	inhibition of growth at 10 µM [14]	inhibition of growth at 10 µM [15]	inhibition of growth at 10 µM [16]	inhibition of growth at 10 µM [17]	inhibition of growth at 10 µM [18]	inhibition of growth at 10 µM [19]	inhibition of growth at 10 µM [20]	further results
CCOC(=O)c1sc(NC(=O)C(C)N2CCOCC2)nc1C (stereo not given)	< 10%	< 10%	< 10%	< 10%	24.4%	< 10%	< 10%	< 10%	< 10%	< 10%	< 10%	< 10%	< 10%	< 10%	< 10%	< 10%	< 10%	< 10%	< 10%	< 10%	inhibition of growth at 10 µM [21]: < 10%; inhibition of growth at 10 µM [22]: < 10%; inhibition of growth at 10 µM [23]: < 10%; inhibition of growth at 10 µM [24]: < 10%; inhibition of growth at 10 µM [25]: < 10%
CCOC(=O)c1sc(NC(=O)C(C)N2CCN(C)CC2)nc1C (stereo not given)	< 10%	< 10%	< 10%	< 10%	< 10%	< 10%	< 10%	< 10%	< 10%	< 10%	< 10%	< 10%	< 10%	< 10%	< 10%	< 10%	< 10%	< 10%	< 10%	< 10%	inhibition of growth at 10 µM [21]: < 10%; inhibition of growth at 10 µM [22]: < 10%; inhibition of growth at 10 µM [23]: < 10%; inhibition of growth at 10 µM [24]: < 10%; inhibition of growth at 10 µM [25]: < 10%
